Publication PMC4931877 (The Journal of Pharmacology and Experimental Therapeutics, 2016)

Tests used:
Type in all cases: in vivo, human
[1] = SAD study CSF pharmacokinetics
Method in brief: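 In panel 9, 15 healthy subjects received a single 900-mg dose or placebo (2:1) in the fasted state. CSF was drawn by lumbar cannulation at −1, 0, 2, 4, 6, 8, 12, 15, 18 and 24 h postdose, using polypropylene ware and a pump without a filter. Samples were stored at −80°C, and drug was measured by validated LC-MS/MS.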

[2] = tested on: plasma Aβ40, Aβ42, and total Aβ; assay: MAD study pharmacodynamic effects on plasma Aβ
Method in brief: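 Healthy volunteers were dosed once daily at 50, 100 or 200 mg for up to 28 days. EDTA plasma was stored at −80°C. Aβ40 and Aβ42 were measured by Luminex duplex immunoassay (LLOQ 30 and 3 pg/ml) and total Aβ by MSD (LLOQ 50 pg/ml), in duplicate. Values are % change from baseline, analysed by repeated-measures ANCOVA.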

[3] = tested on: plasma Aβ40, Aβ42, and total Aβ; assay: SAD study pharmacodynamic effects on plasma Aβ
Method in brief: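 Single oral doses of 10–1200 mg were given as solution or capsule. Blood tubes were inverted and iced, then centrifuged within 30 min at room temperature for 15 min at about 1000g. Plasma was stored at −80°C. Aβ40 and Aβ42 were measured by Luminex duplex immunoassay and total Aβ by MSD, in duplicate.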

[4] = MAD study safety and tolerability
Method in brief: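 Multiple-dose healthy young and elderly subjects were assessed by vital signs, physical examination, 12-lead ECG and clinical laboratory tests. AEs were spontaneously reported or elicited, and their onset, duration, intensity, seriousness, relatedness and action taken were recorded. AEs were coded by MedDRA 12.1 system organ class and preferred term. Columbia suicidality ratings were also collected.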

## CNc1nc(Nc2ccc(-n3cnc(C)n3)c(OC)c2)nc2c1CC[C@H]2c1ccc(F)cc1 [BMS-932481, (S)-7-(4-fluorophenyl)-N2-(3-methoxy-4-(3-methyl-1H-1,2,4-triazol-1-yl)phenyl)-N4-methyl-6,7-dihydro-5H-cyclopenta[d]pyrimidine-2,4-diamine]
[1]; SAD panel 9, 900 mg
  Tmax Median (Minimum–Maximum): 6 (4–18) h
[1]; human, oral, 900 mg
  AUC(0-t): 97 ng·h/mL
  Cmax: 6.5 ng/mL
  Kp: < 0.01
  Tmax: 6 h
[2]; MAD 50-mg dose, up to
  decrease of plasma Aβ40 levels: 40%–50
[2]; MAD 100- and 200-mg cohorts
  plasma Aβ42 during the dosing period: below the limit of quantitation
[2]; MAD 200-mg cohort, day 35 (11 days after the last dose)
  reduction of plasma Aβ42 levels: 46%
[2]; multiple dose cohorts
  change in plasma total Aβ: No changes
[2]; multiple-dose administrations
  effect on plasma Aβ42 and Aβ40: dose-dependently decreased
[3]; single dose cohorts
  change in plasma total Aβ: No changes
[3]; single-dose
  effect on plasma Aβ42 and Aβ40: dose-dependently decreased
[4]; MAD
  ECG- or vital sign–related AEs: no ECG- or vital sign–related AEs
[4]; MAD 50 mg, three of six
  subjects with increases in total bilirubin: 50%
  subjects with low leukocyte counts: 50%
[4]; MAD 100 mg, three of six
  subjects with increases in total bilirubin: 50%
[4]; MAD 200 mg, five of six
  subjects with increases in bilirubin: 83%
[4]; MAD 200 mg, three of six
  subjects with low estimated creatinine clearance: 50%
  subjects with low leukocyte counts: 50%
[4]; MAD, 50 mg
  AEs: 5 (83.3) n (%)
  Deaths: 0 n (%)
  Discontinuation due to AEs: 0 n (%)
  Elevated ALT (marked laboratory abnormality): 0 n (%)
  Elevated bilirubin (marked laboratory abnormality): 3 (50.0) n (%)
  Elevates AST (marked laboratory abnormality): 0 n (%)
  Low hematocrit (marked laboratory abnormality): 1 (16.7) n (%)
  Low hemoglobin (marked laboratory abnormality): 2 (33.3) n (%)
  Low leukocytes (marked laboratory abnormality): 3 (50.0) n (%)
  Low lymphocytes (marked laboratory abnormality): 1 (16.7) n (%)
  Low neutrophils (marked laboratory abnormality): 0 n (%)
  SAEs: 0 n (%)
  Treatment-related AEs: 3 (50.0) n (%)
[4]; MAD, 100 mg
  AEs: 4 (66.7) n (%)
  Deaths: 0 n (%)
  Discontinuation due to AEs: 0 n (%)
  Elevated ALT (marked laboratory abnormality): 0 n (%)
  Elevated bilirubin (marked laboratory abnormality): 3 (50.0) n (%)
  Elevates AST (marked laboratory abnormality): 0 n (%)
  Low hematocrit (marked laboratory abnormality): 1 (16.7) n (%)
  Low hemoglobin (marked laboratory abnormality): 1 (16.7) n (%)
  Low leukocytes (marked laboratory abnormality): 1 (16.7) n (%)
  Low lymphocytes (marked laboratory abnormality): 0 n (%)
  Low neutrophils (marked laboratory abnormality): 1 (16.7) n (%)
  SAEs: 0 n (%)
  Treatment-related AEs: 1 (16.7) n (%)
[4]; MAD, 200 mg
  AEs: 6 (100.0) n (%)
  Deaths: 0 n (%)
  Discontinuation due to AEs: 2 (33.3) n (%)
  Elevated ALT (marked laboratory abnormality): 4 (66.7) n (%)
  Elevated bilirubin (marked laboratory abnormality): 5 (83.3) n (%)
  Elevates AST (marked laboratory abnormality): 2 (33.3) n (%)
  Low hematocrit (marked laboratory abnormality): 0 n (%)
  Low hemoglobin (marked laboratory abnormality): 1 (16.7) n (%)
  Low leukocytes (marked laboratory abnormality): 3 (50.0) n (%)
  Low lymphocytes (marked laboratory abnormality): 0 n (%)
  Low neutrophils (marked laboratory abnormality): 2 (33.3) n (%)
  SAEs: 2 (33.3) n (%)
  Treatment-related AEs: 4 (66.7) n (%)
[4]; MAD, 15 subjects
  subjects with AEs: 83.3%
[4]; MAD, all BMS-932481 doses
  AEs: 15 (83.3) n (%)
  Deaths: 0 n (%)
  Discontinuation due to AEs: 2 (11.1) n (%)
  Elevated ALT (marked laboratory abnormality): 4 (22.2) n (%)
  Elevated bilirubin (marked laboratory abnormality): 11 (61.1) n (%)
  Elevates AST (marked laboratory abnormality): 2 (11.1) n (%)
  Low hematocrit (marked laboratory abnormality): 2 (11.1) n (%)
  Low hemoglobin (marked laboratory abnormality): 4 (22.2) n (%)
  Low leukocytes (marked laboratory abnormality): 7 (38.9) n (%)
  Low lymphocytes (marked laboratory abnormality): 1 (5.6) n (%)
  Low neutrophils (marked laboratory abnormality): 3 (16.7) n (%)
  SAEs: 2 (11.1) n (%)
  Treatment-related AEs: 8 (44.4) n (%)
[4]; MAD, eight subjects
  subjects with treatment-related AEs: 44.4%
[4]; after multiple dosing
  CSF Aβ42 lowering at exposures at which increases in liver enzymes were observed: greater than 70%
